According to ChEMBL document CHEMBL1764957, “Inhibitors and promoters of tubulin polymerization: synthesis and biological evaluation of chalcones and related dienones as potential anticancer agents” (Bioorg Med Chem, 2011):
Calls of active or inactive are those of the source. The rule behind the calls is not given here.

Experiments:
[1] = Cytotoxicity against human 8226/DOX40 cells after 72 hrs by fluorometric assay; format: functional, cell-based
Procedure, shortened: (§1)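 Fluorometric microculture cytotoxicity assay (FMCA). Cell suspensions (10,000–20,000 cells per mL) were exposed at 37 °C for 72 h to six concentrations from 0.016 to 50, added from DMSO stocks (at most 1% DMSO final). Cells were washed with PBS and given fluorescein diacetate (10 µg/mL). Fluorescence at 485/520 nm was read after 40 min. Survival index is relative to untreated wells. Duplicate wells, experiment repeated twice.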

[2] = Cytotoxicity against human 8226/LR-5 cells after 72 hrs by fluorometric assay; format: functional, cell-based; procedure, shortened: as §1
[3] = test system: NCI-H69; test: Cytotoxicity against human NCI-H69 cells after 72 hrs by fluorometric assay; format: functional, cell-based; conditions: NCI-H69, 72 h; procedure, shortened: as §1
[4] = test system: H69AR; test: Cytotoxicity against human H69AR cells after 72 hrs by fluorometric assay; format: functional, cell-based; procedure, shortened: as §1
[5] = molecular target: T1, Tubulin (Sus scrofa) (UniProt P02554+P02550); test: Inhibition of pig tubulin polymerization at 25 uM; format: protein assay
Procedure, shortened: (§2)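 Kit assay with porcine tubulin, standard protocol, read by fluorescent reporter enhancement. Test substances were dissolved in DMSO and run at 5 and 25. Docetaxel (stabilizing control) and vincristine (destabilizing control) were diluted in PBS and used at 3. The experiment was run twice and mean values were reported.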

[6] = test system: CCRF-CEM; test: Cytotoxicity against human CCRF-CEM cells after 72 hrs by fluorometric assay; format: functional, cell-based; procedure, shortened: as §1
[7] = Cytotoxicity against human CEM/VM1 cells after 72 hrs by fluorometric assay; format: functional, cell-based; conditions: CEM-VM1, 72 h; procedure, shortened: as §1
[8] = test system: ACHN; test: Cytotoxicity against human ACHN cells after 72 hrs by fluorometric assay; format: functional, cell-based; procedure, shortened: as §1
[9] = test system: U-937/GTB; test: Cytotoxicity against human U937/GTB cells after 72 hrs by fluorometric assay; format: functional, cell-based; procedure, shortened: as §1
[10] = Cytotoxicity against human vincristine-resistant […] cells after 72 hrs by fluorometric assay; format: functional, cell-based; procedure, shortened: as §1
[11] = test system: RPMI-8226; test: Cytotoxicity against human RPMI8226 cells after 72 hrs by fluorometric assay; format: functional, cell-based; conditions: RPMI-8226, 72 h; procedure, shortened: as §1
[12] = molecular target: T1, Tubulin (Sus scrofa); test: Inhibition of pig tubulin polymerization at 3 uM; format: protein assay; procedure, shortened: as §2
[13] = molecular target: T1, Tubulin (Sus scrofa); test: Effect on pig tubulin polymerization assessed as microtubule stabilization at 25 uM; format: protein assay; procedure, shortened: as §2
[14] = molecular target: T1, Tubulin (Sus scrofa); test: Effect on pig tubulin polymerization assessed as microtubule stabilization at 3 uM; format: protein assay; procedure, shortened: as §2
[15] = Homo sapiens, H69AR, 72 h, read-out: IC50

T1 sequence (P02550 whole entry, looked up): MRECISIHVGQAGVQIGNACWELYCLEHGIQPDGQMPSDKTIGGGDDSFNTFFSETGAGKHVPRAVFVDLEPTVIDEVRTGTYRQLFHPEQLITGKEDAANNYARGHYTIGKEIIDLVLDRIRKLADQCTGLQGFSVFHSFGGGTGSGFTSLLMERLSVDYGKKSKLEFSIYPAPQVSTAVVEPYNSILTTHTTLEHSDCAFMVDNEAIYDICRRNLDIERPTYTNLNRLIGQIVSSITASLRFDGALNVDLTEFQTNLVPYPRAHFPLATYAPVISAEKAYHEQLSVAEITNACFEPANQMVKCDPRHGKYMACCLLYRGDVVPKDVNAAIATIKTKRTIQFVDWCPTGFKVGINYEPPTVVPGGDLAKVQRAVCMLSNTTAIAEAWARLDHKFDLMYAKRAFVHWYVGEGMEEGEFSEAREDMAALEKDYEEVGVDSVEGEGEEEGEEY
T1 sequence (P02554 whole entry, looked up): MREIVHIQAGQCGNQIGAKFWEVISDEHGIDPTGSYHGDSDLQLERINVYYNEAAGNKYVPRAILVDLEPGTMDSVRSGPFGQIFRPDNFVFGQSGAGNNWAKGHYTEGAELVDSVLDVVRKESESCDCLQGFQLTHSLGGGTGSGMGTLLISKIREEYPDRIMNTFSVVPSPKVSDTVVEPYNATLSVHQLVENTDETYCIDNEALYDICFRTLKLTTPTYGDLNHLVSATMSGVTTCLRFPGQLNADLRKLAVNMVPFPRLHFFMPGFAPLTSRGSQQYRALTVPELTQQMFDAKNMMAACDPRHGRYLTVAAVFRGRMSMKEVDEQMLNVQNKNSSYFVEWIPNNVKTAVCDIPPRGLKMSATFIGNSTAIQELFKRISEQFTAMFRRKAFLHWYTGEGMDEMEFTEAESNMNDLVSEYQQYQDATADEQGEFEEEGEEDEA

SMILES	IC50 [1] [µM]	IC50 [2] [µM]	IC50 [3] [µM]	IC50 [4, 15] [µM]	inhibition [5]	IC50 [6] [µM]	IC50 [7] [µM]	IC50 [8] [µM]	IC50 [9] [µM]	IC50 [10] [µM]	IC50 [11] [µM]	IC50 ([4]; h69ar)	inhibition [12]	Activity [13]	Activity [14]
CCN(CC)c1ccc(/C=C/C(=O)c2cc(Cl)cc(Br)c2O)cc1	9.7	9.4	5.2	24.5	Active	14.8	14.5	164	9.3	8.8	29.4	–	–	–	–
O=C(/C=C/c1ccccc1)c1cc(Cl)cc(Br)c1O	12.4	13.2	10.3	26.4	Active	37.6	22.3	48.9	20	24.2	18.7	–	–	–	–
O=C(/C=C(\O)c1cc(Cl)cc(Br)c1O)/C=C/c1ccccc1	19.1	33.5	9.4	25.5	inactive	34.1	24.1	37.8	18.1	23.9	27.9	–	–	–	–
O=C(/C=C/C=C/c1ccccc1)c1cc(Cl)cc(Br)c1O	14.2	23.4	19.9	–	Active	129	48.6	93	36.6	31.7	48.8	Non-toxic	–	–	–
O=C(/C=C/c1cccs1)c1cc(Cl)cc(Br)c1O	26.5	23.3	20	56.1	Active	152	48.9	44.2	42.5	32.6	79	–	–	–	–
CC[C@]1(O)C[C@H]2CN(CCc3c([nH]c4ccccc34)[C@@](C(=O)OC)(c3cc4c(cc3OC)N(C=O)[C@H]3[C@@](O)(C(=O)OC)[C@H](OC(C)=O)[C@]5(CC)C=CCN6CC[C@]43[C@@H]65)C2)C1	–	–	–	–	–	–	–	–	–	–	–	–	Active	–	–
O=C(/C=C/c1ccc(C(F)(F)F)cc1)c1cc(Cl)cc(Br)c1O	22.5	22.3	11.5	33.2	inactive	15.4	31.1	49.4	14.9	24.4	20.8	–	–	–	–
CCN(CC)c1ccc(/C=C/C(=O)c2cc(Br)cc(Br)c2O)cc1	7.7	9.9	7.1	38.8	Active	20.1	13.1	69	8.2	9.6	26.1	–	–	–	–
O=C(/C=C/C=C/c1cn(Cc2ccccc2)c2ccccc12)c1cc(Cl)cc(Br)c1O	42.3	70	11.1	48.5	–	280	89	17	49	54	119	–	–	Active	–
CC(=O)O[C@@]12CO[C@@H]1C[C@H](O)[C@@]1(C)C(=O)[C@H](O)C3=C(C)[C@@H](OC(=O)[C@H](O)[C@@H](NC(=O)OC(C)(C)C)c4ccccc4)C[C@@](O)([C@@H](OC(=O)c4ccccc4)[C@H]21)C3(C)C	–	–	–	–	–	–	–	–	–	–	–	–	–	–	Active
COc1ccc(/C=C/C(=O)c2cc(Cl)cc(Br)c2O)cc1	16.9	46	16.4	42.6	inactive	111	45.8	49.4	45	77	80	–	–	–	–
